*1 amine or outer side, *2 acyl side, *3 side chain or, on linkers, in order; H or OH if unused. Where a SMILES comes first, the peptide text is derived from it. [ ]: non-standard residue; d: D form. X1 = O=C([C@@H]1C[C@@H](OS(=O)(=O)O)CN1[*:1])[*:2]; Thr(SO3H) = C[C@@H](OS(=O)(=O)O)[C@H](N)C(=O)O; sY = N[C@@H](Cc1ccc(OS(=O)(=O)O)cc1)C(=O)O
Legend:
Type in all cases: functional
[1] = organism: Oryctolagus cuniculus; assay: Compound was evaluated for cholecystokinin activity measured in isolated rabbit gallbladder strips (in vitro)
How it was run: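 Tension changes recorded with a force-displacement transducer. Dose-response curves were run for CCK-8 and each analogue, with five determinations per compound. ED50 and maximal response came from direct observation and a Dowd-Riggs linear transformation. Activity is relative to CCK-8 (100%), reported as mean ± SEM.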

[2] = tested on: Rattus norvegicus; assay: Compound was evaluated for (in vivo) gastrin like activity measured on perfused rat stomach after intravenous administration
How it was run: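 Male Wistar rats (~250 g), perfused stomach; peptides given iv in physiological saline at 10, 20, 40, 80, 160 and 320 ng; secreted HCl measured by conductometric titration. Pentagastrin standard at 10–80 ng, taken as 100%. Relative potency expressed as a percentage; 10 animals per compound; detection limit 1–2% of pentagastrin.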

[3] = tested on: Mus musculus; assay: Anticonvulsive potency against picrotoxin induced (6 mg/kg sc) convulsions in mice, first tonic seizure
How it was run: (§1)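 Male CFLP mice (25–35 g), 10 per group. Peptides in physiological saline given ip at 0.8 μmol/kg (1 mg/kg for CCK-8) 10 min before picrotoxin 6 mg/kg sc. Latency to first tonic seizure and time of death recorded over 60 min; a score of 60 is given if neither occurs. Percentage prolongation of mean saline-control latency is expressed relative to CCK-8. Student's t test vs saline controls.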

[4] = tested on: Mus musculus; assay: Anticonvulsive activity against picrotoxin-induced (6 mg/kg sc) convulsions in mice, time of death; how it was run: as §1

Compound | Activity [1] [%] | Activity [2] [%] | Activity [3] [%] | Activity [4] [%]
CSCC[C@H](NC(=O)[C@H](Cc1ccc(OS(=O)(=O)[O-])cc1)NC(C)=O)C(=O)NCC(=O)N[C@H](Cc1c[nH]c2ccccc12)C(=O)N[C@@H](CCSC)C(=O)N[C@@H](CC(=O)O)C(=O)N[C@@H](Cc1ccccc1)C(N)=O.[Na+] | 0.7 | 0 | 65 | 45
CSCC[C@H](NC(=O)[C@H](Cc1c[nH]c2ccccc12)NC(=O)[C@@H](C)NC(=O)[C@H](CCSC)NC(=O)[C@H](Cc1ccc(OS(=O)(=O)[O-])cc1)NC(C)=O)C(=O)N[C@@H](CC(=O)O)C(=O)N[C@@H](Cc1ccccc1)C(N)=O.[Na+] | 40 | 0 | 100 | 115
CSCC[C@H](NC(=O)[C@H](Cc1ccc(O)cc1)NC(C)=O)C(=O)NCC(=O)N[C@@H](Cc1c[nH]c2ccccc12)C(=O)N[C@@H](CCSC)C(=O)N[C@@H](COS(=O)(=O)[O-])C(=O)N[C@@H](Cc1ccccc1)C(N)=O.[Na+] | 0.3 | 40 |  | 
CSCC[C@H](NC(=O)[C@H](Cc1ccc(OS(=O)(=O)[O-])cc1)NC(C)=O)C(=O)NCC(=O)N[C@@H](Cc1c[nH]c2ccccc12)C(=O)N[C@@H](CCSC)C(=O)N[C@@H](COS(=O)(=O)[O-])C(=O)N[C@@H](Cc1ccccc1)C(N)=O.[Na+].[Na+] | 190 | 0 | 66 | 121
CSCC[C@H](NC(=O)[C@H](Cc1ccc(OS(=O)(=O)[O-])cc1)NC(C)=O)C(=O)NCC(=O)N[C@@H](Cc1c[nH]c2ccccc12)C(=O)N[C@H](CCSC)C(=O)N[C@@H](CC(=O)O)C(=O)N[C@@H](Cc1ccccc1)C(N)=O.[Na+] | 0.6 | 0 | 21 | 0
CSCC[C@H](NC(=O)[C@H](Cc1ccc(O)cc1)NC(C)=O)C(=O)NCC(=O)N[C@@H](Cc1c[nH]c2ccccc12)C(=O)N[C@@H](CCSC)C(=O)N[C@H](C(=O)N[C@@H](Cc1ccccc1)C(N)=O)[C@@H](C)OS(=O)(=O)[O-].[Na+] (Ac-YMGWM[Thr(SO3H)]F-NH2) | 0.2 | 25 |  | 
CSCC[C@H](NC(=O)[C@H](Cc1ccc(O)cc1)NC(C)=O)C(=O)NCC(=O)N[C@@H](Cc1c[nH]c2ccccc12)C(=O)N[C@@H](CCSC)C(=O)N1C[C@H](OS(=O)(=O)[O-])C[C@H]1C(=O)N[C@@H](Cc1ccccc1)C(N)=O.[Na+] (Ac-YMGWM[X1]F-NH2) | 0.3 | 0 |  | 
CSCC[C@H](NC(=O)[C@H](Cc1ccc(OS(=O)(=O)[O-])cc1)NC(C)=O)C(=O)NCC(=O)N[C@@H](Cc1c[nH]c2ccccc12)C(=O)N[C@@H](CCSC)C(=O)N[C@H](C(=O)N[C@@H](Cc1ccccc1)C(N)=O)[C@@H](C)OS(=O)(=O)[O-].[Na+].[Na+] (Ac-[sY]MGWM[Thr(SO3H)]F-NH2) | 166 | 0 | 146 | 115
CSCC[C@H](NC(=O)[C@H](Cc1ccc(OS(=O)(=O)[O-])cc1)NC(C)=O)C(=O)NCC(=O)N[C@@H](Cc1c[nH]c2ccccc12)C(=O)N[C@@H](CCSC)C(=O)N1C[C@H](OS(=O)(=O)[O-])C[C@H]1C(=O)N[C@@H](Cc1ccccc1)C(N)=O.[Na+].[Na+] (Ac-[sY]MGWM[X1]F-NH2) | 300 | 0 | 79 | 121
CSCC[C@H](NC(=O)[C@H](Cc1ccc(OS(=O)(=O)O)cc1)NC(=O)[C@@H](N)CC(=O)O)C(=O)NCC(=O)N[C@@H](Cc1c[nH]c2ccccc12)C(=O)N[C@@H](CCSC)C(=O)N[C@@H](CC(=O)O)C(=O)N[C@@H](Cc1ccccc1)C(N)=O [SINCALIDE] | 100 | 0 | 100 | 100
H-GWMDF-NH2 | 0 | 100 | 62 | 38
